Series [1] deals with Rattus norvegicus. The series is described as follows: Toxicity in Sprague-Dawley rat at 60 to 1000 mg/kg, po administered as single dose assessed as mortality measured during 2 weeks post administration. The following applies: in vivo, 336 h. The format is organism-based. The gist of the method:
(§1)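 Rats, 30 in total, randomised into three groups. Each received a single oral dose of 60, 250 or 1000 mg/kg on day 1. Poisoning symptoms, mortality, behaviour, water and food consumption and body weight monitored immediately and over 2 weeks.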

In another series the target is Cytochrome P450 3A4 (Homo sapiens, UniProt P08684). Nature of the series: Inhibition of CYP3A4 in human liver microsomes using midazolam as substrate upto 10 uM after 5 mins in presence of NADPH by LC-MS/MS analysis. It is filed as ADME. (In general: Liver microsomes are a subcellular fraction often used to study metabolism.)
Cytochrome P450 3A4, sequence (P08684 whole entry): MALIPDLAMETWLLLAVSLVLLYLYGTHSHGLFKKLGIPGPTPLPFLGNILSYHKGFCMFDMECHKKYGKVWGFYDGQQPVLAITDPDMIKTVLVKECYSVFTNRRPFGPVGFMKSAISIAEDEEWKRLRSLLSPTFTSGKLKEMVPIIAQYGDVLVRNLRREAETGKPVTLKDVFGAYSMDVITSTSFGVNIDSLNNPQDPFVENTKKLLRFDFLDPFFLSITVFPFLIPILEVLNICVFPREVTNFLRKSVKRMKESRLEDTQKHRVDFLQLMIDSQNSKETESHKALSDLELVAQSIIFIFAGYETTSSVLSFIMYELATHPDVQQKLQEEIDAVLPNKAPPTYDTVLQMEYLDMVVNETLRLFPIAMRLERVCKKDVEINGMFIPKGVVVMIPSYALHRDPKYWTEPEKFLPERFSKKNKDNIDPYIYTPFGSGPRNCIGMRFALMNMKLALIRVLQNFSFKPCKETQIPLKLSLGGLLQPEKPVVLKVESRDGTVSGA
Series [2] concerns Staphylococcus aureus. The series is described as follows: In vivo anti-virulence activity against Staphylococcus aureus Newman infected in BALB/c mouse model assessed as reduction in bacterial load in kidney at 0.4 mg bid for 3.5 days administered orally 6 hrs post infection by serial dilution method relative to control. The format is functional. More on the design: scale not given: the % may be the effect or the level left. In outline: (§2)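 Mice got 3.1 × 10^7 CFU S. aureus Newman by retro-orbital injection. Oral compound was given b.i.d. for 3.5 d, starting 6 h after infection. […] Log10 CFU was counted per kidney and per heart.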

In another series the test system is Enterococcus faecium. Nature of the series: Antibacterial activity against Enterococcus faecium after 24 hrs by broth dilution method. It is filed as functional. In general terms: In broth dilution the organism is exposed to a series of concentrations in liquid medium.
Series [3] can be described thus: Inhibition of CrtN in methicillin-resistant Staphylococcus aureus LRSA202 assessed as reduction in staphyloxanthin levels after 48 hrs by spectrophotometric method-based pigment inhibition assay.
Series [4] in a line: Inhibition of CrtN in methicillin-resistant Staphylococcus aureus NRS70 assessed as reduction in staphyloxanthin levels after 48 hrs by spectrophotometric method-based pigment inhibition assay.
Series [5] concerns the target T1, 4,4'-diapophytoene desaturase (4,4'-diaponeurosporene-forming) (Staphylococcus aureus (strain USA300)) (UniProt Q2FDU6).
T1 sequence (whole entry): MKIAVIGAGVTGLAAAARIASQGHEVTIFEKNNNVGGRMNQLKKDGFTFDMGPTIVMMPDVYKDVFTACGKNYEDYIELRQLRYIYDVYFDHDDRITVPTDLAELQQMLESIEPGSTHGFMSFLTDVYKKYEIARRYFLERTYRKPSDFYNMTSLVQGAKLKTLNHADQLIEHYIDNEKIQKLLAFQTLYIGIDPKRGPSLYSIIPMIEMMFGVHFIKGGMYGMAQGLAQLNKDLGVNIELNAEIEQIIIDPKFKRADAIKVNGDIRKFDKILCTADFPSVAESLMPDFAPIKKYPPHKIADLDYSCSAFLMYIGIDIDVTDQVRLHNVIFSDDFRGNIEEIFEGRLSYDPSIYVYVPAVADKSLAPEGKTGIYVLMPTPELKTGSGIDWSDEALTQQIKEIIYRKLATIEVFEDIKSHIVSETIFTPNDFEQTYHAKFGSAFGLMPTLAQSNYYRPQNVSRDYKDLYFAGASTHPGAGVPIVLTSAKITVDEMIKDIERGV
The following applies: Staphylococcus aureus LAC, 1 uM.

The subject of series [6] is Rattus norvegicus. Nature of the series: Toxicity in Sprague-Dawley rat at 60 to 1000 mg/kg, po administered as single dose assessed as mortality measured immediately post administration. The format is organism-based. The following applies: in vivo. The gist of the method:
as §1

Series [7] has as its system Staphylococcus aureus. The series is described as follows: In vivo anti-virulence activity against Staphylococcus aureus Newman infected in BALB/c mouse model assessed as reduction in bacterial load in heart at 0.1 mg bid for 3.5 days administered orally 6 hrs post infection by serial dilution method relative to control. The format is functional, organism-based. The gist of the method: as §2

In series [8] the test system is Staphylococcus aureus. Nature of the series: In vivo anti-virulence activity against methicillin-resistant Staphylococcus aureus XN108 infected in BALB/c mouse model assessed as reduction in bacterial load in kidney at 0.1 mg bid for 3.5 days administered intraperitoneally 6 hrs post infection by serial dilution method relative to linezolid. It is filed as functional, organism-based. The gist of the method: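 Mice infected retro-orbitally with S. aureus NF65Y (3.5 × 10^8 CFU) or XN108 (2.1 × 10^8 CFU). Test compound given i.p. b.i.d. starting 6 h post-infection. […] Log10 CFU per kidney and heart counted. Two-tailed Mann−Whitney test.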

Series [9] concerns Staphylococcus aureus. Nature of the series: Antibacterial activity against Staphylococcus aureus Newman after 24 hrs by broth dilution method. It is filed as functional. The following applies: Staphylococcus aureus, Newman, 24 h; read-out: MIC.
A short description of series [10]: Cmax in Sprague-Dawley rat at 10 mg/kg, po administered as single dose by LC-MS/MS analysis. Further details: dose 10 mg/kg, route oral. Particulars: in vivo. The format is ADME, organism-based.
Series [11] is described as follows: Half life in Sprague-Dawley rat at 10 mg/kg, po administered as single dose by LC-MS/MS analysis. It is filed as ADME, organism-based. Particulars: in vivo.
Series [12] can be described thus: Inhibition of CrtN in methicillin-resistant Staphylococcus aureus HS663 assessed as reduction in staphyloxanthin levels after 48 hrs by spectrophotometric method-based pigment inhibition assay.
For series [13], the system named is Staphylococcus aureus. Nature of the series: In vivo anti-virulence activity against methicillin-resistant Staphylococcus aureus Mu50 infected in BALB/c mouse model assessed as reduction in bacterial load in heart at 0.05 mg bid for 3.5 days administered intraperitoneally 6 hrs post infection by serial dilution method. The format is functional. More on the design: scale not given: the % may be the effect or the level left. In outline:
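Mice were challenged with 1.3 × 10^9 CFU Mu50. Compound was given intraperitoneally, either 24 h before or 6 h after infection. Log10 CFU was counted in kidneys and hearts.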

The test system of series [14] is Staphylococcus aureus. The series is described as follows: In vivo anti-virulence activity against Staphylococcus aureus Newman infected in BALB/c mouse model assessed as reduction in bacterial load in kidney at 0.2 mg bid for 3.5 days administered orally 6 hrs post infection by serial dilution method relative to control. It is filed as functional. More on the design: scale not given: the % may be the effect or the level left. In outline: as §2

Series [15] is described as follows: Cmax in mouse at 2 mg/kg, iv administered as single dose by LC-MS/MS analysis. It is filed as ADME, organism-based. The following applies: in vivo. More on the design: dose 2 mg/kg, route intravenous.

The structures appear in SMILES notation. Calls of active or inactive are those of the source. A value given as a limit tells only on which side of the number the result lay.

One may read the IC50 as the concentration needed to halve the response being measured. Broadly, the MIC is the smallest concentration in the dilution series that meets the test's criterion for growth inhibition. Broadly, the Cmax is the maximum level reached in the sampled fluid or tissue. By half-life is commonly meant the time needed for the level to fall by half in the phase considered. For `CN(C/C=C/c1ccc(-c2ccccc2)cc1)Cc1coc2ccccc12.Cl`, the Activity result was “Non-Toxic” in the series on Rattus norvegicus [1]; 90% with Staphylococcus aureus [2]; “Non-Toxic” with Rattus norvegicus [6]; >99.8% with Staphylococcus aureus [13]; 90% in the series with Staphylococcus aureus [14]. Moreover, the half-maximal inhibitory concentration (IC50) is > 10000 nM at Cytochrome P450 3A4, 1.6 nM in [3], 1.7 nM in series [4] and 0.02 nM in [12]. The MIC with Enterococcus faecium and in the series on Staphylococcus aureus [9] was > 500 µg/mL in each case. This compound registered a Survival in [5] of 2.3%. For the same compound, in the series with Staphylococcus aureus [7], the outcome was inactive. Besides, the result in the series with Staphylococcus aureus [8] was Active. For the same compound, the Cmax in series [10] stood at 213 ng/mL; in series [15], 2230 ng/mL. The half-life in [11] is 1.29 h.

For the origin of these results see ChEMBL document CHEMBL4024779, “Novel Terminal Bipheny-Based Diapophytoene Desaturases (CrtN) Inhibitors as Anti-MRSA/VISR/LRSA Agents with Reduced hERG Activity” (J Med Chem, 2018).
